Hits are enriched below; roughly 3.1% of the tested compounds scored in any of these assays.
ATG4B inhibitor: inhibitors of human ATG4B cysteine protease. 340,000 tested, 0.51% active. Q9Y4P1. inhibition, % at 8.33 µM. AID 504462. ATG4B cleavage of LC3-PLA2, NBD-HPC fluorescence, 1 h; in the data active = inhibition above about 40%
MBD2 inh: inhibitors of human MBD2 binding to methylated oligonucleotide; Q9UBB5; TR-FRET; inhibition, % at 4.4 µM; 370,000 tested, 0.31% active; AID 686964; in the data active = inhibition above about 13%
Target sequence (Q9UBB5 whole entry, looked up): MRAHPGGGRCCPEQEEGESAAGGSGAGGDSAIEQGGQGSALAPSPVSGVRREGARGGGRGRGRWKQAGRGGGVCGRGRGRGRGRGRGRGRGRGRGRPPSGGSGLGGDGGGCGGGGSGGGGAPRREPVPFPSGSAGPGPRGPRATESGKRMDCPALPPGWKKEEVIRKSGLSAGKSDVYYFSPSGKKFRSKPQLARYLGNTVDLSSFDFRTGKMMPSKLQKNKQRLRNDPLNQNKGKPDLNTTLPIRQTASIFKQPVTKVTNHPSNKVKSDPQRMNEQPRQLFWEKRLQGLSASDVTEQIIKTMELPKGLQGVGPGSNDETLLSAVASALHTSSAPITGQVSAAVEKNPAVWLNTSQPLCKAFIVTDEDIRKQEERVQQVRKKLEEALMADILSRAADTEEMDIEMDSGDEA
UHRF1 MBD2 ctr: blocks human UHRF1 binding to methylated DNA; UHRF1 binding to methylated oligo, TR-FRET; inhibition, % at 4.4 µM; 370,000 tested, 0.75% active; Q96T88; AID 687016; in the data active = inhibition above about 21%;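 note: UHRF1 SRA domain binding a hemimethylated CpG hairpin DNA probe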
LEDGF integ inh: blocks HIV-1 LEDGF/p75-dependent DNA integration; TR-FRET IN-LEDGF/p75 DNA integration, Eu/Cy5; inhibition, % at 3.7 µM; 370,000 tested, 0.64% active;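 active = inhibition above the screen-wide mean plus 3 SD, cut at about 13% in these data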;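 note: signal is the Cy5 over europium emission ratio at 671 and 618 nm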
CSN inh: inhibitors of human CSN-mediated cullin deneddylation. Q92905. inhibition, % at 12.5 µM. Purified CSN, SCF-Nedd8-OG deneddylation, fluorescence polarization. 360,000 tested, 0.38% active;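 active = pattern-corrected inhibition above about 35%, with an unprinted fluorescence ratio check between 0.5 and 1.5, limit read from the data, passing the limit was not always enough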
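Material: purified human Csn5 enzyme expressed in HEK293T cells / Medium: Tris buffer pH 7.5, NaCl, DTT, Tween-20, trehalose, ovalbumin / Compound dosing: 12.5 µM single point / Schedule: 90 min incubation of compound, enzyme and substrate at room temperature / Signal: fluorescence polarization of the substrate / Control set: no-enzyme wells high, enzyme-with-substrate wells low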
rCAG binder: molecules binding r(CAG) RNA repeats. inhibition, % at 3 µM. 370,000 tested, 1.3% active. AID 651821. r(CAG) RNA repeat, TO-PRO-1 dye displacement fluorescence;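 active = inhibition above the plate cutoff, the mean of all test compounds on that plate plus 3 SD, cut at about 35% in these data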;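 note: higher means more dye released from RNA so lower well fluorescence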
rCAG binder conf: r(CAG) RNA repeat binding, confirmation | shares compounds with rCAG binder | TO-PRO-1 dye displacement fluorescence | inhibition, % at 3 µM | 4,300 tested, 70% active | AID 652065;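 active = inhibition above a per-plate cutoff, the mean inhibition of sample wells plus 3 SD, cut at about 35% in these data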;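 note: loss of TO-PRO-1 fluorescence as compound displaces dye from 1x1 AA loop RNA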
DNA CAG counter: disrupts DNA CAG TO-PRO-1 complex, flagging rCAG hits. shares compounds with rCAG binder. d(CAG) DNA oligo TO-PRO-1 dye displacement, fluorescence. inhibition, % at 3 µM. 4,300 tested, 94% active. AID 652068;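 active = inhibition above its plate's cutoff, the mean test-well inhibition plus 3 SD, cut at about 4.8% in these data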;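 note: hits displace the dye from DNA and so lower well fluorescence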
dCAG dye DR: counter-screen for rCAG binders: inhibitors of DNA CAG TO-PRO-1 complex. AID 686960. shares compounds with rCAG binder. DNA CAG/GTC duplex TO-PRO-1 dye displacement fluorescence. IC50, µM. 250 tested, 20% active; in the data active = IC50 below about 10 µM
Of the large screens only hits and unclear results are named; the others gave an inactive call (follow-up assays come after a bar, where shown).

O=C(O)C(Cc1ccccc1)N1C(=O)c2c(Cl)c(Cl)c(Cl)c(Cl)c2C1=O (stereo unspecified)	rCAG binder 51 | rCAG binder conf 53 | DNA CAG counter 17
N#Cc1ccc(N2C(=O)[C@@H]3C(C(=O)C(c4ccccc4)c4ccccc4)=NN[C@@H]3C2=O)cc1	rCAG binder 61 | rCAG binder conf inactive | DNA CAG counter 12
COP(=O)(O)C(COCCC(CC(C)C)NC(=O)OCc1ccccc1[N+](=O)[O-])NC(=O)OCc1ccccc1 (stereo unspecified)	none (no result: ATG4B inhibitor, CSN inh, rCAG binder)
Cc1ccc([N+](=O)[O-])cc1-c1[nH]c(-c2ccc(O)c(O)c2)nc1-c1ccccc1	rCAG binder 35.5 | rCAG binder conf 37.3 | DNA CAG counter 19.4
Cc1ccc(C(=O)NN2C(=O)/C(=C/c3cn(C)c4ccccc34)SC2=S)cc1	none
CCCC(=O)Nc1ccc(S(=O)(=O)Nc2nccs2)cc1	none
O=C(Nc1ccc(Cl)c(Cl)c1)C1CCN(c2nnc(-n3cccc3)s2)CC1	none (no result: ATG4B inhibitor, CSN inh)
Cc1ccc([C@@H]2CC=C(C(=O)O)[C@H](c3ccc(Br)cc3)N2S(=O)(=O)c2ccc(C)cc2)cc1	rCAG binder 82.3 | rCAG binder conf 83.8 | DNA CAG counter 49.8
CSc1nc2ccc(NC(=O)c3ccc(F)c(F)c3)cc2s1	none
CCOC(=O)[C@H](Cc1ccccc1)NC(=O)[C@H]1C[C@@]2(N3CCCCC3)c3ccccc3N(C(=O)OC(C)(C)C)[C@H]2N1C(=O)OC(C)(C)C	none (no result: ATG4B inhibitor, CSN inh)
O=C(CC1C[C@H](C(=O)N2CCOCC2)[C@@]2(CCC3CCCC3)c3[nH]c4ccccc4c3CCN2C1=O)NCCCn1ccnc1 (stereo partly specified)	rCAG binder 35.1 | rCAG binder conf inactive | DNA CAG counter inactive
CCOC(=O)N1CCC2(CC1)C(C#N)=C(N)Oc1c2c(C)nn1-c1cccc(Cl)c1	rCAG binder 36 | rCAG binder conf inactive | DNA CAG counter 16
COc1ccc(CCNS(=O)(=O)c2cc(/C=C/C(=O)O)ccc2C)cc1OC	none
Oc1ccccc1/C=N/Nc1nn[nH]n1	none
O=C(CCc1c[nH]c2ccccc12)NC(Cc1ccccc1)C(=O)O (stereo unspecified)	rCAG binder 36.0 | rCAG binder conf inactive | DNA CAG counter inactive
Cc1ccc(-c2csc(NC(=O)c3ccccc3Cl)c2C(=O)O)cc1	rCAG binder 46 | rCAG binder conf inactive | DNA CAG counter 7.5
Cc1cc(C(=O)NNC(=S)NCc2ccco2)n(C)n1	none
CN(C)/C=C/C(=O)c1ccc([N+](=O)[O-])c(CS(=O)(=O)c2ccccc2)c1	rCAG binder 34.6 | rCAG binder conf inactive | DNA CAG counter inactive
COC(=O)[C@H](C(C)C)N(Cc1cn(Cc2ccc(C)cc2)nn1)S(=O)(=O)c1ccc(F)cc1Br	none (no result: ATG4B inhibitor, CSN inh)
C#CCN(C[C@@H]1[C@@H](OC(=O)NCc2ccc(OC)c(OC)c2)[C@@H](OC(=O)NCc2ccc(OC)c(OC)c2)Cn2c(=O)ccc(=O)n21)S(=O)(=O)c1ccc(C)cc1	none (no result: ATG4B inhibitor)
Cc1ccc(-n2c(O)c(/C=C3/C(c4ccccc4)=Nc4ccccc43)c(=O)[nH]c2=O)cc1	none
Cc1ccc(C(=O)Nc2ccc(C)c(S(=O)(=O)Nc3ccccc3Cl)c2)s1	rCAG binder 35.7 | rCAG binder conf 46.2 | DNA CAG counter 15.8
Cc1ccc(-n2c(SCC(=O)N/N=C/C=C\c3ccccc3[N+](=O)[O-])nnc2-c2ccccc2)cc1	none (no result: ATG4B inhibitor, CSN inh)
COC(=O)C1=C(C)N=c2s/c(=C/c3cccs3)c(=O)n2C1c1cccs1 (stereo unspecified)	none
COc1ccc(N(C(C)C(=O)N/N=C/c2ccc(OC(C)C)cc2)S(C)(=O)=O)cc1 (stereo unspecified)	none
CC1(C(=O)NS(=O)(=O)c2ccc(Cl)s2)CCN1C(=O)C1(c2ccc(Cl)cc2)CC1 (stereo unspecified)	rCAG binder 53.5 (no result: ATG4B inhibitor) | rCAG binder conf 48.8 | DNA CAG counter 13.7
O=C(/C=C/c1ccc(Br)cc1)N1CCN(c2cccc(C(F)(F)F)c2)CC1	none
O=C(c1ccccc1NS(=O)(=O)c1ccc(F)cc1)N1CCCCC1	none

From PubChem BioAssay
